From publication PMC2943143 (Biochemical pharmacology, 2010)

Test system: calf thymus double-stranded DNA (dsDNA)
Test: Thermal transition of DNA
Type: binding
Conditions: 15 μM compound, calf thymus dsDNA 6 μg/ml, pH 7.0
Method in brief: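 Calf thymus dsDNA (6 μg/ml) in 0.1 M sodium phosphate pH 7.0 with 1% DMSO was tested with or without test compound, with ethidium bromide as intercalator control. Samples were equilibrated at 78 °C for 10 min, then raised 1 °C every 2 min. Absorbance was recorded on a spectrophotometer with a thermoelectric cell holder, and compound-only absorbance was subtracted to give Tm.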

CC[n+]1c(-c2ccccc2)c2cc(N)ccc2c2ccc(N)cc21 [ethidium bromide, reference compound]
effect on melting temperature (Tm) / thermal transition of dsDNA: clear shift of thermal transition
